Screens from PubChem BioAssay.
MrgX1 agonist: agonists of human MrgX1 receptor, primary screen, HEK293 cells, Fluo-4 calcium flux. Mas-related G-protein coupled receptor member X1 (Homo sapiens), Q96LB2. Fluo-4 calcium fluorescence, agonist mode; active compounds read high. B-score at 10 µM. actives 0.44% (n = 310,000). AID 588627, 2011;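 active = calcium response B-score plate-corrected fluorescence ratio at least 3 library SD, with starting fluorescence B-score inside 5 SD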
Target sequence (Q96LB2 whole entry, looked up): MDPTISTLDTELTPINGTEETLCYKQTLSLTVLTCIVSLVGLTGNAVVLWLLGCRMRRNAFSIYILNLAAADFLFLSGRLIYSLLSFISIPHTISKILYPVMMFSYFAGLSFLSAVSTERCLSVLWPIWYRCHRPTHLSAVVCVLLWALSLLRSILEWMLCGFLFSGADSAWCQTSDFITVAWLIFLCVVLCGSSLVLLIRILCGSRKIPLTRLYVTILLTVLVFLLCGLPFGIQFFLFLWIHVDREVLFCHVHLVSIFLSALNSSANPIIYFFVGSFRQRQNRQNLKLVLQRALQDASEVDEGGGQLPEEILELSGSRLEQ
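Test system: HEK293 cells stably expressing human MrgX1 receptor; Input: fifteen thousand cells per well; Dosing: compound delivered in addition one of three; Schedule: overnight seeding, then 1 h dark dye loading; Technique: Fluo-4 NW calcium fluorescence; Measure: B-scored fluorescence response ratio; Controls: positive and negative controls per plate.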
RGS4 inh: RGS4 inhibitors, primary screen, cell-based, HEK293 M3R inducible RGS4, calcium flux; Regulator of G-protein signaling 4 (Homo sapiens), P49798; Fluo-4 calcium flux; active compounds read high; triggered by carbachol at its EC20; B-score at 10 µM; actives 0.45% (n = 310,000); AID 463165, 2010;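 active = B-score, a plate-corrected calcium signal, over three deviations above library mean, with baseline fluorescence within five deviations of library mean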;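 also: RGS4 expression induced by doxycycline in cells with stable M3 receptor; B-score is computed from the integrated fluorescence ratio over baseline after carbachol; higher B-score means a larger calcium signal and so more RGS4 inhibition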
Target sequence (P49798 whole entry, looked up): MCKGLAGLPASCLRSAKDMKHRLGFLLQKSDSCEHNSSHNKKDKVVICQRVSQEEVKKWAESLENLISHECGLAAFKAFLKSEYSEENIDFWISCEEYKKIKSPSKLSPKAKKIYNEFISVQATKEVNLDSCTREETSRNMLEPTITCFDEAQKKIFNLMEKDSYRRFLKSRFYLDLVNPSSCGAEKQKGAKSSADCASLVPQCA
RGS4 pot: RGS4 potentiators or activators, primary screen, cell-based, HEK293 M3R inducible RGS4, calcium flux; actives 0.92% (n = 310,000); B-score at 10 µM; carbachol calcium flux Fluo4; active compounds read low; AID 463111, 2010;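 active = B-score of the integrated calcium signal more than 4 SD below the library mean, with starting fluorescence not abnormally high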;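 also: negative B-score means reduced calcium response which marks RGS4 activation or potentiation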
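test system = HEK293 cells with stable M3R and inducible RGS4 | schedule = recording 10 s baseline at 1 Hz, 100 s post-agonist | technique = Fluo4-AM (2 µM) calcium-flux fluorescence, kinetic read | measure = Agonist-evoked peak-minus-minimum fluorescence over baseline, integrated ratio, B score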
MrgX1 antag: antagonists of human MrgX1 receptor, primary screen, HEK293 cells, Fluo-4 calcium flux; Mas-related G-protein coupled receptor member X1 (Homo sapiens), Q96LB2; BAM8-22 antagonism; active compounds read low; B-score at 10 µM; actives 1.3% (n = 310,000);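 active = calcium-response B-score plate-corrected more than 3 library SD below zero, starting fluorescence within 5 deviations, no agonist response on first addition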;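 also: peak minus trough fluorescence over baseline after final BAM8-22 challenge near maximal dose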
MrgX1 PAM: positive allosteric modulators of MrgX1, primary screen, HEK293 cells, Fluo-4 calcium flux | Mas-related G-protein coupled receptor member X1 (Homo sapiens), Q96LB2 | FDSS; active compounds read high | B-score at 10 µM | actives 0.63% (n = 310,000);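 active = plate-corrected calcium response at least 3 library SD above typical, normal starting fluorescence, not activating the receptor alone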;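 also: compound read alongside a low EC10 to EC30 dose of BAM8-22 agonist; peak minus trough fluorescence over baseline measured at the second addition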
RGS4 inh valid: enhanced carbachol calcium response, M3R/RGS4 cells, RGS4 inhibitor project, cell-based, validation screen, HEK293 M3R/RGS4, calcium flux; shares compounds with RGS4 inh; carbachol calcium Fluo-4 fluorescence; carbachol added at its EC20; 0 = buffer wells, 100 = carbachol control; calcium response, % at 10 µM; actives 65% (n = 1,700);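 active = duplicate-averaged calcium response above the buffer-only control mean plus 5 SD of those controls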;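 also: integrated fluorescence ratio F max minus min over baseline F0; higher response in RGS4-induced cells means RGS4 inhibition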
RGS4 uninduced: carbachol calcium response in non-induced M3R cells, confirmation, counter-screen for RGS4 inhibitor project, cell-based, HEK293 M3R. shares compounds with RGS4 inh. carbachol calcium Fluo-4; submaximal (EC20) carbachol stimulus; buffer wells 0%, carbachol control wells 100%. activity (percent), % at 10 µM. actives 20% (n = 1,900). AID 493000, 2010; call rule not given here;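 also: RGS4 induction absent so cells express M3R without RGS4; higher means more calcium signal and flags a non-specific hit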
M3R basal Ca ctr: second counter-screen for RGS4 inhibitors: non-induced cells without carbachol; calcium response (agonist-mode artifact), % at 10 µM; shares compounds with RGS4 inh; HEK293 M3R/RGS4 non-induced, Fluo-4 calcium, no carbachol; normalised: buffer wells 0%, carbachol wells 100%; actives 22% (n = 1,900); AID 493001;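 active = duplicate-averaged calcium rise in uninduced cells above buffer wells' mean plus 5 SD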
Large screens that a line does not name were inactive (follow-up assays come after a bar, where shown). Compounds with a hit are over-represented: about 3.5% of the library has one in this group of screens.

CC1(C)OC2C(O1)[C@@H](CO)O[C@H]2n1cnc2c(N)ncnc21 (stereo partly drawn)	none
COc1ccccc1NS(=O)(=O)c1cccc(C(=O)OCC(=O)NC2CC2)c1	none
O=C1C(c2ccccc2)SC(=Nc2ccccc2)N1S(=O)(=O)c1ccccc1 (stereo not drawn)	none
COc1cccc(/C=C(/C(=O)OCC(=O)NC2CCCCCCC2)c2ccccc2)c1	RGS4 inh 5 | RGS4 inh valid inactive | RGS4 uninduced inactive | M3R basal Ca ctr 7.0%
O=C(CCc1nc(-c2ccccc2Cl)no1)NCCc1ccccc1	none
CCOc1ccc(OCC(=O)N2CCOCC2)cc1	none
COc1cc2c(cc1OC)C(SC)=NC(C)(C)C2	none | RGS4 uninduced 46% | M3R basal Ca ctr inactive
C/C(=N\Nc1ccc(C(=O)O)cc1)c1ccc(Br)cc1	RGS4 inh 4.7 | RGS4 inh valid 20% | RGS4 uninduced 35% | M3R basal Ca ctr inactive
Cc1cccnc1NC(=O)c1ccc(NS(=O)(=O)c2ccc3[nH]c(=O)[nH]c3c2)cc1	none
CCc1ccc2nc(NC(=O)c3cc(C)on3)sc2c1	RGS4 inh 6.4 | RGS4 inh valid 25% | RGS4 uninduced 36% | M3R basal Ca ctr inactive
CNc1c(NS(=O)(=O)c2ccc(Cl)s2)c(=O)oc2ccccc12	none
O=C(O)CC(SCc1ccc(C(=O)O)o1)C(=O)O (stereo not drawn)	none
CC1(C)Cc2ccccc2-c2nc(NCCCO)[nH]c(=O)c21	none
Cc1[nH]n(-c2ccccc2)c(=O)c1/C=N/c1nn[nH]n1	none
Cc1noc(/C=C/c2cccnc2)c1[N+](=O)[O-]	RGS4 inh 5.7 | RGS4 inh valid 18.5% | RGS4 uninduced inactive | M3R basal Ca ctr inactive
CCOC(=O)[C@@H]1[C@H]2COc3ccccc3[C@@H]2N2C(=O)N(c3ccc(OC)cc3)C(=O)[C@]12C	none | RGS4 inh valid inactive | RGS4 uninduced inactive | M3R basal Ca ctr 7.5%
O=C(CCN1CCOCC1)c1ccccc1	none | RGS4 inh valid inactive | RGS4 uninduced 36% | M3R basal Ca ctr 23%
O=C(CCCN1CCOCC1)c1ccc2c(c1)OCCO2	none | RGS4 inh valid inactive | RGS4 uninduced inactive | M3R basal Ca ctr inactive
COc1c(Cl)ccc(Cl)c1C(=O)NCc1ccco1	none
Cc1sc(C(C2C(=O)CC(C)(C)CC2=O)C2C(=O)CC(C)(C)CC2=O)cc1[N+](=O)[O-]	RGS4 inh 24 | RGS4 inh valid 90% | RGS4 uninduced 50% | M3R basal Ca ctr 62%
CSc1nnc(-c2sc3cc(Cl)ccc3c2Cl)n1C	none
Cc1cc(N2CCCCC2C)nc(-c2ccccc2O)n1 (stereo not drawn)	none
C/C(=N\N=C(/N)SC1CC(=O)N(c2cccc(Cl)c2)C1=O)c1cccs1 (stereo not drawn)	none | RGS4 uninduced inactive | M3R basal Ca ctr inactive
O=[N+]([O-])c1cc(C(F)(F)F)ccc1NCCc1c[nH]c2ccc(O)cc12	RGS4 inh 13 | RGS4 inh valid 20% | RGS4 uninduced inactive | M3R basal Ca ctr inactive
O=C(O)c1ccccc1N/N=C/C1=C(N2CCOCC2)C(=C\c2ccccc2)/CC1	MrgX1 agonist 39, RGS4 inh 8.2 | RGS4 inh valid 30% | RGS4 uninduced inactive | M3R basal Ca ctr 140%
C(#Cc1ccccc1)CN1CCCCC1	none
NC(=O)CC(NC(=O)Cc1ccc(Cl)cc1)c1ccc(NC2CCN(Cc3ccccc3)CC2)c([N+](=O)[O-])c1 (stereo not drawn)	none | RGS4 inh valid inactive | RGS4 uninduced inactive | M3R basal Ca ctr inactive
CCOC(=O)[C@H]1[C@H]2COc3cc(OC)ccc3[C@@H]2N2C(=O)N(c3ccc(Cl)cc3)C(=O)[C@@]12C	none | RGS4 inh valid inactive | RGS4 uninduced inactive | M3R basal Ca ctr inactive
O=C(Nc1nnc(SCc2ccccc2)s1)c1cccc([N+](=O)[O-])c1	none
CCOC(=O)N1CCC(n2c(=S)[nH]c3ccccc3c2=O)CC1	none
Cc1c(O)c(CN2CCCC2)cc2c1oc(=O)c1ccccc12	none
O=C(COC(=O)c1ccccc1Nc1ccccc1)NCc1ccccc1	none
S=C(NCc1ccccc1)NCc1ccccc1	none
O=C1c2cccc3c(N4CCCCC4)ccc(c23)C(=O)N1CCO	none
CCOc1cc(/C=C2/C(=O)ON=C2C)ccc1OCc1ccccc1F	RGS4 inh 9.4, RGS4 pot -7 | RGS4 inh valid inactive | RGS4 uninduced inactive | M3R basal Ca ctr 94%
COc1ccccc1N1CCN(C(=O)CSc2nnc(NC(=O)C3CCC3)s2)CC1	none
CCn1nc(NS(=O)(=O)c2ccc(F)cc2)c2cc3cccc(C)c3nc21	none | RGS4 inh valid inactive | RGS4 uninduced inactive | M3R basal Ca ctr inactive
COc1ccc2nc(Nc3ccc4c(c3)OCO4)sc2c1	none
CC(=C/c1ccccc1)/C=N/n1c(-c2ccncc2)n[nH]c1=S	RGS4 inh 5.13 | RGS4 inh valid 16.0% | RGS4 uninduced inactive | M3R basal Ca ctr inactive
c1ccc(-c2nc(NCc3cccnc3)c3ccccc3n2)cc1	none | RGS4 inh valid inactive | RGS4 uninduced inactive | M3R basal Ca ctr inactive
CCCn1nc(NS(C)(=O)=O)c2cc3cccc(C)c3nc21	none
O=C(Oc1ccc(Cl)cc1)c1ccc(COC(=O)c2cnccn2)cc1	none
Cc1cc(C)cc(NC2=NCC(=O)N2Cc2ccccc2)c1	RGS4 inh 5.35 | RGS4 inh valid inactive | RGS4 uninduced inactive | M3R basal Ca ctr inactive
